# Activity calls are given as the source filed them. The calls are words filed in the database; no cut-off is given here.
# Legend:
# [1] = target: T1, Adenosine receptor A1 (Homo sapiens, UniProt P30542); assay: Irreversible agonist activity at human adenosine A1 receptor expressed in Flp-In-CHO cells assessed as stimulation of ERK1/2 phosphorylation incubated for 5 mins; format: cell-based
# T1 sequence (P30542 whole entry): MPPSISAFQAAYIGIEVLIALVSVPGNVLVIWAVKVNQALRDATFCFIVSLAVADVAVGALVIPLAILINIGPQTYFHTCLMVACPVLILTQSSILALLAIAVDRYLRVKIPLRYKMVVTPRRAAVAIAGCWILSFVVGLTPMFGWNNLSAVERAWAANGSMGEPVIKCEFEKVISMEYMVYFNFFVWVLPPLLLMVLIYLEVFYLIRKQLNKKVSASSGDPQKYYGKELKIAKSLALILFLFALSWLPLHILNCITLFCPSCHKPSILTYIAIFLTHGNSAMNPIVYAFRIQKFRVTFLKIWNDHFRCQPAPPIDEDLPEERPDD
# [2] = target: T2, Adenosine receptor A1 (Homo sapiens) (UniProt P30542); assay: Irreversible agonist activity at human adenosine A1 receptor expressed in Flp-In-CHO cells assessed as induction of positive change of cellular impedance at 1 uM incubated for 2 hrs by xCELLigence real-time cell analysis; format: cell-based; details: filed as agonist
# T2 sequence (whole entry): T1 sequence (P30542 whole entry)
# Method in brief: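 A1AR-FlpInCHO cells were serum-starved for about 18 h and equilibrated for at least 1 h at 37°C. 1 µM agonist or vehicle was added and impedance was recorded at 15 s intervals. […] Three experiments in duplicate.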
# [3] = system: Flp-In-CHO; assay: Stimulation of ERK1/2 phosphorylation in Flp-In-CHO cells incubated for 5 mins; format: cell-based; details: Cricetulus griseus
# Method in brief: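 A1AR-FlpInCHO cells were seeded at 4×10^4/well and serum-starved for about 18 h. Cells were stimulated with agonist for 5 min at 37°C, then lysed, and pERK1/2 was detected by SureFire. […] Curves were fitted for pEC50 and Emax. Three experiments in duplicate.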
# [4] = target: T2, Adenosine receptor A1 (Homo sapiens); assay: Binding affinity to human adenosine A1 receptor expressed in NECA-pre-treated Flp-In-CHO cell membranes assessed as [35S]GTP-gamma-S incorporation level at 10 uM incubated for 40 mins followed by washing by liquid scintillation counting; details: Cell membrane
# Method in brief: (§1)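 Membranes were pretreated with 10 µM ligand and washed as for the [3H]DPCPX assay. […] 300 pM [35S]GTPγS was then added for 40 min at 20°C, followed by filtration and counting. Values are normalised to NECA-stimulated vehicle-pretreated membranes.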
# [5] = system: Flp-In-CHO; assay: Effect on forskolin-induced cAMP accumulation in Flp-In-CHO cells incubated for 30 mins by LANCE cAMP detection assay; format: functional, cell-based; details: Cricetulus griseus
# [6] = target: T2, Adenosine receptor A1 (Homo sapiens); assay: Irreversible agonist activity at human adenosine A1 receptor expressed in Flp-In-CHO cells assessed as induction of positive change of cellular impedance at 1 uM incubated for 1.5 hrs followed by addition of 1 uM A1AR selective antagonist SLV320 by xCELLigence real-time cell analysis; format: cell-based; details: filed as agonist
# Method in brief: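 A1AR-FlpInCHO cells were seeded at 4×10^4/well, serum-starved for about 18 h, and equilibrated in the impedance reader for at least 1 h at 37°C. Cells were exposed to 1 µM agonist and impedance was recorded every 15 s. After about 1.5–1.7 h, 1 µM SLV320 was added and recording continued. […] Three experiments in duplicate.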
# [7] = target: T3, Adenosine receptor A2b (Homo sapiens, UniProt P29275); assay: Irreversible agonist activity at human adenosine A2B receptor expressed in Flp-In-CHO cells assessed as effect on forskolin-induced cAMP accumulation incubated for 30 mins by LANCE cAMP detection assay; format: functional, cell-based
# T3 sequence (P29275 whole entry): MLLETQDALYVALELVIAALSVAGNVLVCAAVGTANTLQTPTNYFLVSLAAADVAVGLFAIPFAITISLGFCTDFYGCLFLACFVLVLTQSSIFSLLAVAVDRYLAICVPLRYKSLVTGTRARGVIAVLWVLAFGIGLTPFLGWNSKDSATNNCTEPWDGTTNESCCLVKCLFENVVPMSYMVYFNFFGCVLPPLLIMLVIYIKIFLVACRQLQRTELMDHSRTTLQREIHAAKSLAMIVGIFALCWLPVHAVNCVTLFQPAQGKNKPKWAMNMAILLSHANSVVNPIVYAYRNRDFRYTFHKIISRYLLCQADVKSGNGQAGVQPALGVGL
# Method in brief: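 A2BAR-FlpInCHO cells in stimulation buffer with rolipram were exposed to agonist with no preincubation, then stopped with ethanol, lysed, and cAMP was detected by LANCE. Three to four experiments in duplicate.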
# [8] = target: T4, Adenosine receptor A3 (Homo sapiens, UniProt P0DMS8); assay: Irreversible agonist activity at human adenosine A3 receptor expressed in Flp-In-CHO cells assessed as effect on forskolin-induced cAMP accumulation incubated for 30 mins by LANCE cAMP detection assay; format: functional, cell-based
# T4 sequence (P0DMS8 whole entry): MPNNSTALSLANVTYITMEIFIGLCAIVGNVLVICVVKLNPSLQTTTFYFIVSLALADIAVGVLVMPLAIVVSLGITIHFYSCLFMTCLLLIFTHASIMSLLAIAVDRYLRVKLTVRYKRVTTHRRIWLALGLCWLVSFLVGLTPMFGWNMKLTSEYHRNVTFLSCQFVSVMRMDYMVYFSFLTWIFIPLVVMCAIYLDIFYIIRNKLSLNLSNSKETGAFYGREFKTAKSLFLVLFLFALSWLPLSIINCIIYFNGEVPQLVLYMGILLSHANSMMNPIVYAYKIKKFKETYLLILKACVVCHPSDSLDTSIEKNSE
# Method in brief: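 For Gi/o-coupled A1 or A3 FlpInCHO cells, cells were preincubated for 30 min at 37°C in stimulation buffer containing 10 µM rolipram. Agonist (10 pM–10 µM) was then added with 3 µM forskolin for 30 min at 37°C. The reaction was stopped with ethanol, cells were lysed, and cAMP was read by LANCE TR-FRET. […] Three to four experiments in duplicate.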
# [9] = target: T2, Adenosine receptor A1 (Homo sapiens); assay: Binding affinity to human adenosine A1 receptor expressed in Flp-In-CHO cell membranes assessed as [3H]DPCPX binding level at 10 uM incubated for 1 hr followed by washing by liquid scintillation counting based equilibrium radioligand binding assay; details: Cell membrane
# Method in brief: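 Membranes from A1AR-FlpInCHO cells were pre-incubated with 10 µM ligand in PBS with 1 unit ADA for 1 h at 37°C. They were then washed 3× with PBS, with 1 h at 37°C between washes, and resuspended in HME buffer. [3H]DPCPX at 0.1–12 nM was bound for 1 h at 37°C, filtered and β-counted. Nonspecific binding was defined with 1 µM SLV320. Results are expressed as % of buffer-pretreated Bmax, from three experiments in duplicate.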
# [10] = target: T1, Adenosine receptor A1; assay: Irreversible agonist activity at human adenosine A1 receptor expressed in Flp-In-CHO cells assessed as effect on forskolin-induced cAMP accumulation incubated for 30 mins by LANCE cAMP detection assay; format: functional, cell-based
# Method in brief: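 For Gi/o-coupled A1 or A3 FlpInCHO cells, cells were preincubated for 30 min at 37°C in stimulation buffer containing 10 µM rolipram. Agonist (10 pM–10 µM) was then added with 3 µM forskolin for 30 min at 37°C. The reaction was stopped with ethanol, cells were lysed, and cAMP was read by LANCE TR-FRET. Three to four experiments in duplicate.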
# [11] = target: Adenosine receptor A2a (Homo sapiens, UniProt P29274); assay: Irreversible agonist activity at human adenosine A2A receptor expressed in Flp-In-CHO cells assessed as effect on forskolin-induced cAMP accumulation incubated for 30 mins by LANCE cAMP detection assay; format: functional, cell-based
# [12] = target: T2, Adenosine receptor A1 (Homo sapiens); assay: Binding affinity to human adenosine A1 receptor expressed in Sf9 cells assessed protein melting temperature at 10 uM incubated for 30 mins by Thermo-fluor assay; format: cell membranes; details: Cell membrane, filed as agonist
# Method in brief: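 Human A1AR was purified from Sf9 cells in LMNG/CHS. 0.2 µg receptor was incubated with 10 µM compound for 20 h at 4°C in HEPES pH 7.5 buffer with ADA. CPM dye at 10 µM final was added for 30 min at rt. The sample was heated from 4 to 80°C in 3° steps, holding 90 s each, and fluorescence was read at 380/470 nm to derive Tm. Three experiments in duplicate.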
# [13] = target: T2, Adenosine receptor A1 (Homo sapiens); assay: Binding affinity to human adenosine A1 receptor expressed in Flp-In-CHO cell membranes assessed as basal [35S]GTP-gamma-S incorporation level at 10 uM incubated for 40 mins followed by washing by liquid scintillation counting; details: Cell membrane; method in brief: as §1
# [14] = target: T2, Adenosine receptor A1 (Homo sapiens); details: Sf9, Cell membrane, filed as agonist, dose 10.0 µM, time 30.0 min
# Adenosine receptor A2a, sequence (P29274 whole entry): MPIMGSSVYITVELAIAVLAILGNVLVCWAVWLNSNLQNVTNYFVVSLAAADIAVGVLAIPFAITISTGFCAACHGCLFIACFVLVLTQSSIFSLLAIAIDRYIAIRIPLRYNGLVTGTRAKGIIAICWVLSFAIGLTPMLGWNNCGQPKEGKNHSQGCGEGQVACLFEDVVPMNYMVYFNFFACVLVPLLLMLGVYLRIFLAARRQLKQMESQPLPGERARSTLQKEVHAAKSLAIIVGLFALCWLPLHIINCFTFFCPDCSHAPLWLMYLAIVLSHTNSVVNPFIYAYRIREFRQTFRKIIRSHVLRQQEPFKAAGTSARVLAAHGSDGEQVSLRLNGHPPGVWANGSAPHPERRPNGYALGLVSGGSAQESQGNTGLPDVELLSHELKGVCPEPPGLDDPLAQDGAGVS
compound,measurement,setting,value
OC[C@H]1O[C@@H](n2cnc3c(NCCCCCCCCCCN=C=S)ncnc32)[C@H](O)[C@@H]1O,EC50,[1],79.4 nM
same,Activity,[2],Active
same,Activity,[3],inactive
O=C(NCCCCCCNc1ncnc2c1ncn2[C@@H]1O[C@H](CO)[C@@H](O)[C@H]1O)c1ccc(S(=O)(=O)F)cc1,Activity,[3],inactive
OC[C@H]1O[C@@H](n2cnc3c(NCCCCCCN=C=S)ncnc32)[C@H](O)[C@@H]1O,Activity,[3],inactive
OC[C@H]1O[C@@H](n2cnc3c(NCCN=C=S)ncnc32)[C@H](O)[C@@H]1O,EC50,[1],158 nM
same,Activity,[3],inactive
OC[C@H]1O[C@@H](n2cnc3c(Nc4ccc(CNC(=S)Nc5ccc(N=C=S)cc5)cc4)ncnc32)[C@H](O)[C@@H]1O,Activity,[4]; filed as agonist,Active
same,Activity,[5],inactive
same,Activity,[6],Active
same,EC50,[7],224 nM
same,EC50,[8],44.7 nM
same,Activity,[9]; filed as agonist,8%
same,EC50,[10],55 nM
same,EC50,[11],67.6 nM
same,EC50,[1],1.58 nM
same,Tm,[12],46.6 °C
same,Activity,[2],Active
same,Activity,[3],inactive
same,Activity,[13],124%
O=C(NCCNc1ncnc2c1ncn2[C@@H]1O[C@H](CO)[C@@H](O)[C@H]1O)C1=CC2C=CC1CC2 (stereo partly drawn),Activity,[3],inactive
O=C(NCc1ccc(Nc2ncnc3c2ncn3[C@@H]2O[C@H](CO)[C@@H](O)[C@H]2O)cc1)c1ccc(S(=O)(=O)F)cc1,Activity,[4]; filed as agonist,Active
same,Activity,[5],inactive
same,Activity,[6],Active
same,EC50,[7],117 nM
same,EC50,[8],135 nM
same,Activity,[9]; filed as agonist,16%
same,EC50,[10],0.912 nM
same,EC50,[1],1 nM
same,Tm,[12],46.7 °C
same,Activity,[2],Active
same,Activity,[3],inactive
same,Activity,[13],134%
OC[C@H]1O[C@@H](n2cnc3c(NCCCCCCCCCCNC(=S)Nc4ccc(N=C=S)cc4)ncnc32)[C@H](O)[C@@H]1O,Activity,[3],inactive
O=C(NCCCCCCCCCCNc1ncnc2c1ncn2[C@@H]1O[C@H](CO)[C@@H](O)[C@H]1O)C1=CC2C=CC1CC2 (stereo partly drawn),EC50,[1],25.1 nM
same,Activity,[3],inactive
O=C(NCc1ccc(Nc2ncnc3c2ncn3[C@@H]2O[C@H](CO)[C@@H](O)[C@H]2O)cc1)C1=CC2C=CC1CC2 (stereo partly drawn),EC50,[1],1.58 nM
same,Activity,[2],Active
same,Activity,[3],inactive
O=C(NCCCCCCNc1ncnc2c1ncn2[C@@H]1O[C@H](CO)[C@@H](O)[C@H]1O)C1=CC2C=CC1CC2 (stereo partly drawn),EC50,[1],15.8 nM
same,Activity,[3],inactive
OC[C@H]1O[C@@H](n2cnc3c(NCCNC(=S)Nc4ccc(N=C=S)cc4)ncnc32)[C@H](O)[C@@H]1O,Activity,[6],Active
same,EC50,[1],3.16 nM
same,Activity,[3],inactive
CCNC(=O)[C@H]1O[C@@H](n2cnc3c(N)ncnc32)[C@H](O)[C@@H]1O,Activity,[4],99%
same,Activity,[5],inactive
same,Activity,[9],108%
same,Tm,[12],38.7 °C
same,Activity,[2],Active
same,Activity,[3],inactive
same,Activity,[13],57%
same,ΔTm,[14],4 °C
OC[C@H]1O[C@@H](n2cnc3c(NCCCCCCNC(=S)Nc4ccc(N=C=S)cc4)ncnc32)[C@H](O)[C@@H]1O,Activity,[3],inactive
CCCn1c(=O)c2nc(C3CCCC3)[nH]c2n(CCCOC(=O)c2ccc(S(=O)(=O)F)cc2)c1=O,Activity,[4]; filed as agonist,32%
same,Activity,[9]; filed as agonist,2%
same,Activity,[13]; filed as agonist,37%
OC[C@H]1O[C@@H](n2cnc3c(Nc4ccc(CN=C=S)cc4)ncnc32)[C@H](O)[C@@H]1O,Activity,[5],inactive
same,Activity,[6],Active
same,EC50,[7],708 nM
same,EC50,[8],347 nM
same,EC50,[10],269 nM
same,EC50,[11],646 nM
same,EC50,[1],20 nM
same,Tm,[12],42.7 °C
same,Activity,[2],Active
same,Activity,[3],inactive
O[C@H]1CC[C@H](Nc2nc(-c3ccccc3)nc3[nH]ccc23)CC1,Activity,[4]; filed as agonist,37%
O=C(NCCCCCCCCCCNc1ncnc2c1ncn2[C@@H]1O[C@H](CO)[C@@H](O)[C@H]1O)c1ccc(S(=O)(=O)F)cc1,Activity,[3],inactive

# — ChEMBL document CHEMBL4715802, “Novel Irreversible Agonists Acting at the A Adenosine Receptor” (J Med Chem, 2016)
